From ChEMBL document CHEMBL1123066, “N alpha-(diphenoxyphosphoryl)-L-alanyl-L-proline, N alpha-[bis (4-nitrophenoxy)phosphoryl]-L-alanyl-L-proline, and N alpha-[ (2-phenylethyl)phenoxyphosphoryl]-L-alanyl-L-proline: releasers of potent inhibitors of angiotensin converting enzyme at physiological pH and temperature” (J Med Chem, 1985) come the findings set out here.

SMILES strings stand for the structures.

Data set [1] can be described thus: Inhibitory potency was evaluated against angiotensin converting enzyme at the pH 7.5. Type of data set: ADME.
Data set [2] can be described thus: The half-life period was evaluated for the loss of 1 mol of phenol at the pH 7.5 in the presence of Tris buffer. Type of data set: ADME. The essentials:
(§1)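 Ester hydrolysis at pH 7.5 and 37 °C in 100 mM Tris or phosphate buffer with 300 mM NaCl, no enzyme. Phenol release (about 1 mM ester) followed at 275 nm, Δε 1375 M⁻¹cm⁻¹. 4-Nitrophenol release (about 10 μM ester) followed at 400 nm, Δε 12500 M⁻¹cm⁻¹. Starting concentrations checked by full hydrolysis in 6 N HCl at 110 °C. First-order rate constants and half-times derived.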

Data set [3] deals with T1, Angiotensin-converting enzyme (Oryctolagus cuniculus, UniProt P12822).
T1 sequence (P12822 whole entry): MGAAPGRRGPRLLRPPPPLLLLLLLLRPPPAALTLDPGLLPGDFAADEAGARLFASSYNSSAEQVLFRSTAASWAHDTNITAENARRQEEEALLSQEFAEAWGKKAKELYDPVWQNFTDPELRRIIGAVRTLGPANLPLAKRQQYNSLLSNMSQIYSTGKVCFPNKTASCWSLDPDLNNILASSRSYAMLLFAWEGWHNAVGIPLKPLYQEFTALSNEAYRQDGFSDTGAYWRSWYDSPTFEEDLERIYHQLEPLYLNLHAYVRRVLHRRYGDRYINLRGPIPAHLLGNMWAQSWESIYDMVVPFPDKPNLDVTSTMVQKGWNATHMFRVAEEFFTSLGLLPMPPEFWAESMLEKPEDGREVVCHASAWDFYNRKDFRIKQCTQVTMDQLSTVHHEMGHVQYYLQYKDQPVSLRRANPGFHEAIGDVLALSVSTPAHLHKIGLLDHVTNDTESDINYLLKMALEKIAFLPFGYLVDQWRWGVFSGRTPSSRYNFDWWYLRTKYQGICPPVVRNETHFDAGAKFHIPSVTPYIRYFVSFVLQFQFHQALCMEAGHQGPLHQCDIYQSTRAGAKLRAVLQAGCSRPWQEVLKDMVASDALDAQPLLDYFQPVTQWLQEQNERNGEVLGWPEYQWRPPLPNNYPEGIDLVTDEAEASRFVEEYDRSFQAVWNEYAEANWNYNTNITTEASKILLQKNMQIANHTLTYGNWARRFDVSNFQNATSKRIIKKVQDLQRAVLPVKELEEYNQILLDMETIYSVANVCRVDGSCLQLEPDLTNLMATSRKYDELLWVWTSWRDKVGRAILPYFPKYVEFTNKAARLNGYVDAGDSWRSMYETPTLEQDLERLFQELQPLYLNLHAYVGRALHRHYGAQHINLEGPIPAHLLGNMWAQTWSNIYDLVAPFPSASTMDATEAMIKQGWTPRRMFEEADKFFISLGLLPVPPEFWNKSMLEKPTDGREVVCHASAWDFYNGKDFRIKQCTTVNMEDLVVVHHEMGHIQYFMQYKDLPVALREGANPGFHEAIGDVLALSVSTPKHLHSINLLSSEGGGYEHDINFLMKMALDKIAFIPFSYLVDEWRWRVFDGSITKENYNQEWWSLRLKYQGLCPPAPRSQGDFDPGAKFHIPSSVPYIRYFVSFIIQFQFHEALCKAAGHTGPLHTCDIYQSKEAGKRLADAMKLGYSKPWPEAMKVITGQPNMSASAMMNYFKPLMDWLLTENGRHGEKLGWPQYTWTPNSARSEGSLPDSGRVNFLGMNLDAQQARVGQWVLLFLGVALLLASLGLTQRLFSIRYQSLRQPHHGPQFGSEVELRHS
As to the kind of experiment: Inhibition of Angiotensin I converting enzyme from rabbit lungs at pH 7.5.

Data set [4] in a line: Rate constant was evaluated for the loss of 1 mol of phenol at the pH 7.5 in the presence of Tris buffer. Type of data set: ADME. The essentials:
as §1

Data set [5] is described as follows: Rate constant was evaluated for the loss of 1 mol of phenol at the pH 7.5 in the presence of phosphate buffer. It is filed as ADME. The essentials: as §1
The nature of data set [6]: The half-life period was evaluated for the loss of 1 mol of phenol at the pH 7.5 in the presence of phosphate buffer. Type of data set: ADME. The essentials: as §1
Data set [7] is described as follows: Half life against hydrolysis at P-N bond. Type of data set: ADME. The essentials:
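P–N cleavage measured in pH 7.5 phosphate buffer at 37 °C. Free Ala-Pro primary amine determined by fluorescamine assay over the hydrolysis time course. Observed rate constant and half-time derived.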

For data set [8], the target named is T1, Angiotensin-converting enzyme. As to the kind of experiment: Inhibitory constant was evaluated against Angiotensin I converting enzyme from rabbit lungs.
The nature of data set [9]: Inhibitory potency was evaluated against angiotensin converting enzyme at the pH 7.5 in the presence of Tris phosphate buffer, 300 mM in NaCl. It is filed as ADME.
In data set [10] the target is T1, Angiotensin-converting enzyme. As to the kind of experiment: Inhibitory constant was evaluated against Angiotensin I converting enzyme from rabbit lungs at pH 8 in TRIS phosphate/borate buffer.
Data set [11] shares this target. As to the kind of experiment: Inhibitory constant was evaluated against Angiotensin I converting enzyme from rabbit lungs at pH 8.
Data set [12] shares this target. As to the kind of experiment: Binding affinity against Angiotensin I converting enzyme.
Data set [13] in a line: Rate constant was evaluated for the loss of 2 mol of phenol at the pH 7.5 in the presence of Tris buffer. Type of data set: ADME. The essentials: as §1
Data set [14] can be described thus: The half-life period was evaluated for the loss of 2 mol of phenol at the pH 7.5 in the presence of Tris buffer. It is filed as ADME. The essentials: as §1
Data set [15] in a line: Rate constant was evaluated for the loss of 2 mol of phenol at the pH 7.5 in the presence of phosphate buffer. It is filed as ADME. The essentials:
as §1

A short description of data set [16]: The half-life period was evaluated for the loss of 2 mol of phenol at the pH 7.5 in the presence of phosphate buffer. It is filed as ADME. The essentials:
as §1

Data set [17] deals with T1, Angiotensin-converting enzyme. As to the kind of experiment: Inhibitory activity against Angiotensin I converting enzyme was evaluated.

The term half-life denotes how long it takes for the measured level to halve. Broadly, the Ki is a dissociation constant, usually derived from enzyme kinetics or from competition with a known ligand. The low end stands for tighter binding, the high end for weaker binding. As usually defined, the IC50 is the concentration that gives 50% inhibition.

On to `C[C@H](NP(=O)(Oc1ccccc1)Oc1ccccc1)C(=O)N1CCC[C@H]1C(=O)O`, for which the half-life in data set [1] is 384 h; in data set [2], 528 h; in [6], 576 h. The inhibition constant (Ki) in data set [3] was 42 µM. The Rate constant stood at 0.0013 h⁻¹ in [4] and 0.0012 h⁻¹ in data set [5].

For the compound `C[C@H](NP(=O)([O-])[O-])C(=O)N1CCC[C@H]1C(=O)[O-].[K+].[K+].[K+]`, in data set [7], the half-life is 2.2 h. For the same compound, the Ki in [3] worked out at 0.0014 µM. In data set [8], this compound showed a 50% inhibitory concentration (IC50) of 0.7 µM.

For the compound `C[C@H](NP(=O)(CCc1ccccc1)Oc1ccccc1)C(=O)N1CCC[C@H]1C(=O)O` (stereo partly drawn), the figures for the half-life in [2], in data set [9] and in [6] were 504 h, 912 h and 744 h, respectively. This compound also came in with a Ki in data set [3] of 55 µM. In addition, the Rate constant is 0.0014 h⁻¹ in data set [4] and 0.001 h⁻¹ in data set [5].

On to `C[C@H](NP(=O)(O)OCc1ccccc1)C(=O)N1CCC[C@H]1C(=O)O`, for which the Ki in data set [3] is 0.0012 µM.

As for `C[C@H](NP(=O)(O)Oc1ccccc1)C(=O)N1CCC[C@H]1C(=O)O`, the IC50 in data set [10] came to 50000 µM; in [11], 0.9 µM. The compound also yielded a Ki in [3] of 0.008 µM.

Regarding `C[C@H](NP(=O)(O)Oc1ccc([N+](=O)[O-])cc1)C(=O)N1CCC[C@H]1C(=O)O`, the Ki in [3] and in data set [12] was 0.018 µM each time.

Take `C[C@H](NP(=O)(Oc1ccc([N+](=O)[O-])cc1)Oc1ccc([N+](=O)[O-])cc1)C(=O)N1CCC[C@H]1C(=O)O`: the half-life was 3.4 h in [2]; 29 h in data set [14]; 22 h in data set [16]; 4 h in data set [9]; 2 h in [6]. For the same compound, the Rate constant in [13] was 0.025 h⁻¹; in data set [15], 0.031 h⁻¹; in data set [4], 0.2 h⁻¹; in [5], 0.34 h⁻¹. This compound also registered a Ki in [3] of 0.8 µM.

In turn, `C[C@H](NP(=O)(O)CCc1ccccc1)C(=O)N1CCC[C@H]1C(=O)O` yielded a Ki in [3] of 0.0005 µM. In addition, inhibition in [17] was half-maximal at 0.007 µM (IC50).
